Test results taken from ChEMBL document CHEMBL2150978, “Phosphorodiamidates as a promising new phosphate prodrug motif for antiviral drug discovery: application to anti-HCV agents” (J Med Chem, 2011).

Experiments:
[1] = tested on: Liver; test: Tmax in Sprague-Dawley rat liver assessed as 2'-C-methyl guanosine triphosphate level at 10 mg/kg, po up to 24 hrs by LC-MS/Ms analysis; format: ADME, organism-based; parameters: dose 10 mg/kg, route oral; settings: in vivo
Method in brief: (§1)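 Male Sprague-Dawley rats dosed orally by gavage at 10 mg/kg in 95% Capmul MCM/5% Tween 80. Livers collected terminally at eight time points up to 24 h and snap-frozen in liquid nitrogen. Liver 2′-C-methylguanosine triphosphate quantified by LC-MS/MS, linear over 100−4000 ng per gram of tissue (r² ≥ 0.99, ≥85% accuracy, ≤2% CV).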

[2] = Cytotoxicity against human HuH7 cells after 3 days; format: cell-based, Huh-7
Method in brief: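 Huh7 replicon cells seeded at 2 × 10⁴ per well one day before dosing. Four-fold serial dilutions in growth medium, no-drug controls on each plate. Incubated 3 days at 37 °C, 5% CO₂. Viability read by CellTiter-Glo luminescence after 20 min with reagent.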

[3] = tested on: Liver; test: AUC (0 to t) in Sprague-Dawley rat liver assessed as 2'-C-methyl guanosine triphosphate level at 10 mg/kg, po up to 24 hrs by LC-MS/Ms analysis; format: ADME, organism-based; parameters: dose 10 mg/kg, route oral; settings: in vivo; method in brief: as §1
[4] = tested on: Hepatitis C virus; test: Antiviral activity against Hepatitis C virus subtype 1b Con1 infected in human Huh7 cells assessed as inhibition of HCV replicon-encoded Renilla luciferase reporter activity after 72 hrs by HCV replicon assay; format: functional, organism-based, Hepacivirus hominis; settings: Con1, Huh-7, 72 h
Method in brief: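 Huh7 cells stably carrying a bicistronic subgenomic genotype 1b (Con1) replicon with Renilla luciferase reporter, seeded at 2 × 10⁴ cells/well the day before. Four-fold serial dilutions in growth medium, no-drug controls on each plate; 3 days at 37 °C, 5% CO₂. Luciferase reagent 20 min, then luminescence (RLU) read; EC₅₀ derived.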

[5] = tested on: Liver; test: Cmax in Sprague-Dawley rat liver assessed as 2'-C-methyl guanosine triphosphate level at 10 mg/kg, po up to 24 hrs by LC-MS/Ms analysis; format: ADME, organism-based; parameters: dose 10 mg/kg, route oral; settings: in vivo; method in brief: as §1
[6] = tested on: Liver; test: Clast in Sprague-Dawley rat liver assessed as 2'-C-methyl guanosine triphosphate level at 10 mg/kg, po up to 24 hrs by LC-MS/Ms analysis; format: ADME, organism-based; parameters: dose 10 mg/kg, route oral; settings: in vivo; method in brief: as §1
[7] = Selectivity index, ratio of CC50 for human HuH7 cells to EC50 for Hepatitis C virus subtype 1b Con1; format: toxicity, cell-based, Huh-7; settings: read-out: Ratio CC50/EC50
Method in brief: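 Huh7 cells carrying a stable bicistronic subgenomic genotype 1b (Con1) HCV replicon with Renilla luciferase reporter, 2 × 10⁴ cells per well. Four-fold serial dilutions, 3 days at 37 °C, 5% CO₂. Replicon inhibition read by luciferase luminescence (RLU) and cytotoxicity by CellTiter-Glo in the same cell line. SI taken as CC50/EC50.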

[8] = Drug metabolism in acetone-d6 and TRIZMA buffer at pH 7.4 assessed as (S)-2-((((2R,3R,4R,5R)-5-(2-amino-6-methoxy-9H-purin-9-yl)-3,4-dihydroxy-4-methyltetrahydrofuran-2-yl)methoxy)oxidophosphorylamino)propanoate level at 6.94 ppm at pH 7.4 after 1 hr by 31P NMR in presence of carboxypeptidase Y; format: physicochemical; settings: pH 7.4, 1 h
Method in brief: (§2)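 Compound (about 5 mg) in 200 μL acetone-d₆ plus 400 μL Trizma buffer pH 7.4. Baseline ³¹P NMR recorded, then 0.3−0.5 mg carboxypeptidase Y in 200 μL Trizma pH 7.4 added. Processing followed by ³¹P NMR kinetics. A buffer phosphate impurity peak stays constant throughout.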

[9] = Stability of the compound in triethylammonium bicarbonate buffer assessed as compound decomposition at pH 8.5 incubated at 37 degC by [31P] NMR spectroscopy; format: physicochemical
Method in brief: (§3)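 Base stability tested at pH 8.5 and at pH 11, both at 37 °C, followed by ³¹P NMR, with pH 11 samples followed to 17 h. Half-life estimated assuming first-order decay.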

[10] = Drug metabolism in acetone-d6 and TRIZMA buffer at pH 7.4 assessed as (S)-2-((((2R,3R,4R,5R)-5-(2-amino-6-methoxy-9H-purin-9-yl)-3,4-dihydroxy-4-methyltetrahydrofuran-2-yl)methoxy)oxidophosphorylamino)propanoate level at 6.95 ppm at pH 7.4 after 1 hr by 31P NMR in presence of carboxypeptidase Y; format: physicochemical; settings: pH 7.4, 1 h; method in brief: as §2
[11] = Stability of the compound in triethylammonium bicarbonate buffer assessed as compound decomposition at pH 11 incubated for 17 hrs at 37 degC by [31P] NMR spectroscopy; format: physicochemical; settings: pH 11, 17 h; method in brief: as §3
[12] = Stability in phosphate buffer at pH 7 after 14 hrs by [31P] NMR spectroscopy; format: physicochemical; settings: pH 7, 14 h
[13] = Stability in citric acid-HCl buffer at pH 2 incubated for 14 hrs at 37 or 47 degC by [31P] NMR spectroscopy; format: physicochemical; settings: pH 2, 14 h
Method in brief: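 Compound in citric acid−HCl buffer pH 2, held at 37 or 47 °C and monitored by ³¹P NMR over 14 h.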

[14] = Stability in phosphate buffer assessed as compound decomposition by HPLC; format: physicochemical
[15] = tested on: Serum; test: Stability in human serum incubated for 12 hrs by [31P] NMR spectroscopy; format: ADME, cell-free
[16] = Stability of the compound in triethylammonium bicarbonate buffer assessed as compound decomposition at pH 11 incubated at 37 degC by [31P] NMR spectroscopy; format: physicochemical; method in brief: as §3

Row | SMILES | Tmax [1] [h] | CC50 at 72 h [2] [nM] | AUCt [3] [ng·h/g] | EC50 [4] [nM] | EC90 [4] [nM] | Cmax [5] [ng/g] | Clast [6] [ng/g] | selectivity ratio [7] | Drug metabolism [8] | Stability [9] | Drug metabolism [10] | Stability [11] | Stability [12] | Stability [13] | Stability [14] | Stability [15] | Stability [16]
1 | CCCCOC(=O)[C@H](C)NP(=O)(N[C@@H](C)C(=O)OCCCC)OC[C@H]1O[C@@H](n2cnc3c(OC)nc(N)nc32)[C@](C)(O)[C@@H]1O (mixture of isomers) | 8 | > 100000 | 27671 | 70 | 230 | 1553.3 | 719.7 | – | – | – | – | – | – | – | – | – | –
2 | CCCCCOC(=O)[C@H](C)NP(=O)(N[C@@H](C)C(=O)OCCCCC)OC[C@H]1O[C@@H](n2cnc3c(OC)nc(N)nc32)[C@](C)(O)[C@@H]1O (mixture of isomers) | 8 | 65000 | 18600 | 30 | 110 | 1042.3 | 506 | – | – | – | – | – | – | – | – | – | –
3 | CCC(C)OC(=O)[C@H](C)NP(=O)(N[C@@H](C)C(=O)OC(C)CC)OC[C@H]1O[C@@H](n2cnc3c(OC)nc(N)nc32)[C@](C)(O)[C@@H]1O (mixture of isomers) | 8 | > 100000 | 16252 | 150 | 530 | 907.7 | 538.7 | – | – | – | – | – | – | – | – | – | –
4 | COc1nc(N)nc2c1ncn2[C@@H]1O[C@H](COP(=O)(N[C@@H](C)C(=O)OC2CCCC2)N[C@@H](C)C(=O)OC2CCCC2)[C@@H](O)[C@@]1(C)O (mixture of isomers) | 8 | > 100000 | 24546 | 60 | 220 | 1523.3 | 610 | – | – | – | – | – | – | – | – | – | –
5 | COc1nc(N)nc2c1ncn2[C@@H]1O[C@H](COP(=O)(N[C@@H](C)C(=O)OC2Cc3ccccc3C2)N[C@@H](C)C(=O)OC2Cc3ccccc3C2)[C@@H](O)[C@@]1(C)O (mixture of isomers) | 24 | 70000 | 10642 | 580 | 1300 | 632 | 632 | – | – | – | – | – | – | – | – | – | –
6 | COc1nc(N)nc2c1ncn2[C@@H]1O[C@H](COP(=O)(N[C@@H](C)C(=O)OCC(C)(C)C)N[C@@H](C)C(=O)OCC(C)(C)C)[C@@H](O)[C@@]1(C)O (mixture of isomers) | 8 | > 100000 | 25147 | 60 | 200 | 1580 | 800 | > 1600 | Active | Stable | Active | Stable | Stable | Stable | Stable | Stable | Stable
7 | COc1nc(N)nc2c1ncn2[C@@H]1O[C@H](COP(=O)(N[C@H](C)C(=O)OCC(C)(C)C)N[C@H](C)C(=O)OCC(C)(C)C)[C@@H](O)[C@@]1(C)O (mixture of isomers) | 8 | > 100000 | 11608 | 110 | 500 | 598.3 | 441.7 | – | – | – | – | – | – | – | – | – | –
8 | CC[C@H](C)[C@H](NP(=O)(N[C@H](C(=O)OC1CCCCC1)[C@@H](C)CC)OC[C@H]1O[C@@H](n2cnc3c(OC)nc(N)nc32)[C@](C)(O)[C@@H]1O)C(=O)OC1CCCCC1 (mixture of isomers) | – | 14000 | – | 4000 | 7100 | – | – | 4 | – | – | – | – | – | – | – | – | –
9 | COc1nc(N)nc2c1ncn2[C@@H]1O[C@H](COP(=O)(N[C@H](C(=O)OCc2ccccc2)C(C)C)N[C@H](C(=O)OCc2ccccc2)C(C)C)[C@@H](O)[C@@]1(C)O (mixture of isomers) | 4 | 49000 | 4478 | 120 | 660 | 359.5 | 73.6 | – | – | – | – | – | – | – | – | – | –
10 | COc1nc(N)nc2c1ncn2[C@@H]1O[C@H](COP(=O)(N[C@@H](C)C(=O)OCC(C)(C)C)Oc2cccc3ccccc23)[C@@H](O)[C@@]1(C)O (some centres undefined) [BMS-986094] | 8 | – | 24557 | – | – | 1446.7 | 983.3 | – | – | – | – | – | – | – | – | – | –
